Data set [1] can be described thus: Selectivity index, ratio of IC50 for antiproliferative activity in HEK293T cells to IC50 for antiproliferative activity in human p53 (-/-) human HCT116 cells. It counts as toxicity, cell-based. Conditions: HEK293T cells versus p53 (-/-) HCT116 cells, read-out: Ratio IC50.
Another data set has as its system MDA-MB-231. Nature of the data set: Antiproliferative activity in human MDA-MB-231 cells incubated for 72 hrs by MTT assay. It counts as functional, cell-based. The settings on record: MDA-MB-231, 72 h. In outline:
(§1)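 Cells grown in RPMI 1640 with 10% FBS, penicillin/streptomycin; seeded at 2 × 10⁵ cells/mL, allowed to adhere 24 h, then exposed 72 h to compounds diluted in medium from DMSO stocks. MTT added after medium change, 3 h, formazan dissolved in DMSO, absorbance at 570 nm. Triplicate wells, at least 3 independent experiments; IC50 by non-linear regression.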
On the technique in general: Tetrazolium dyes change colour on reduction, which living cells bring about.

For data set [2], the system named is HCT-116. Nature of the data set: Antiproliferative activity in p53 (+/+) human HCT116 cells incubated for 72 hrs by MTS assay. It counts as functional, cell-based. The settings on record: HCT-116, 72 h. In outline: (§2)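 HCT116 p53(+/+) or p53(−/−) seeded at 1 × 10⁵ cells/mL, adhered 24 h, then treated 72 h with compounds diluted from DMSO stocks. Viability by MTS (CellTiter96 AQueous) with absorbance at 490 nm. Duplicate wells, three independent experiments; IC50 by non-linear regression.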

Data set [3] is described as follows: Selectivity index, ratio of IC50 for antiproliferative activity in HEK293T cells to IC50 for antiproliferative activity in human p53 (+/+) human HCT116 cells. It counts as toxicity, cell-based. The settings on record: HEK293T cells versus p53 (+/+) HCT116 cells, read-out: Ratio IC50.
Data set [4] in a line: Selectivity index, ratio of IC50 for antiproliferative activity in HEK293T cells to IC50 for antiproliferative activity in human MCF7 cells. The data set is classed as toxicity, cell-based. Conditions: HEK293T cells versus MCF7 cells, read-out: Ratio IC50. In outline:
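Ratio of HEK 293T IC50 to MCF-7 IC50 from 72 h MTT assays.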

The subject of the next data set is HEK-293T. Nature of the data set: Antiproliferative activity in human HEK293T cells incubated for 72 hrs by MTT assay. It counts as cell-based. In outline:
as §1

The test system of a further data set is MCF7. Nature of the data set: Antiproliferative activity in human MCF7 cells incubated for 72 hrs by MTT assay. It counts as functional, cell-based. Conditions: MCF7, 72 h. In outline:
as §1

For data set [5], the system named is HCT-116. Nature of the data set: Antiproliferative activity in p53 (-/-) human HCT116 cells incubated for 72 hrs by MTS assay. It counts as functional, cell-based. The settings on record: HCT-116, 72 h. Summed up:
as §2

Some results are limits rather than exact numbers.

As usually defined, the IC50 is the point on the concentration scale where inhibition reaches its midpoint. A high value points to weaker potency. Consider `O=C1Nc2ccc(Cl)cc2C12N(c1ccccc1)N=C(c1ccccc1)N2c1ccccc1` (centres undefined), for which the selectivity ratio in data set [1], in data set [3] and in data set [4] was less than 2 in each case. Besides, the concentration for half-maximal inhibition (IC50) was determined as 11.7 µM in the data set on MDA-MB-231; 21.6 µM in the data set on HCT-116 [2]; 32.6 µM with HEK-293T; 19.1 µM with MCF7; 22.1 µM with HCT-116 [5].
As to `O=C1Nc2ccccc2C12N(c1ccc(Cl)cc1)N=C(c1ccccc1)N2c1ccc(Cl)cc1` (centres undefined), the selectivity ratio in data set [1], in data set [3] and in data set [4] was less than 2 in each case. Besides, the concentration for half-maximal inhibition (IC50) in the data set on MDA-MB-231 was 9 µM; in the data set on HCT-116 [2], 18.5 µM; with HEK-293T, 15.8 µM; with MCF7, 10.1 µM; with HCT-116 [5], 18.7 µM.
Turning to `O=C1Nc2ccccc2C12N(c1ccccc1)N=C(c1ccccc1)N2c1ccccc1` (centres undefined), the IC50 came to 23.4 µM in the data set on MDA-MB-231 and 36.2 µM in the data set on MCF7.
Turning to `O=C1Nc2ccccc2C12N(c1ccccc1Cl)N=C(c1cccc(Cl)c1)N2c1ccc(Cl)cc1` (centres undefined), the selectivity ratio was less than 2 in data set [1], less than 2 in data set [3] and 2.7 in data set [4]. Further, the IC50 in the data set with MDA-MB-231 was found to be 14.5 µM; in the data set on HCT-116 [2], 25.3 µM; with HEK-293T it was 35 µM; in the data set with MCF7, 13.1 µM; in the data set with HCT-116 [5] it was 34.6 µM.
Consider `O=C1Nc2ccc(Br)cc2[C@]12[C@@H](c1cccc(Cl)c1)C(c1ccccc1)=NN2c1ccccc1`, for which the 50% inhibitory concentration (IC50) with MDA-MB-231 turned out to be 12.6 µM; in the data set with MCF7, 10 µM.
In the case of `COc1ccc(C2=NN(c3ccccc3)C3(C(=O)Nc4ccc(Br)cc43)N2c2cccc(Cl)c2)cc1` (centres undefined), the selectivity ratio in data set [1], in data set [3] and in data set [4] was less than 2 throughout. Besides, the IC50 amounted to 14.1 µM in the data set with MDA-MB-231; 22.2 µM with HCT-116 [2]; 25.9 µM in the data set on HEK-293T; 12.3 µM in the data set on MCF7; 25.8 µM with HCT-116 [5].
Regarding `O=C1Nc2ccc(Br)cc2C12N(c1ccccc1)N=C(c1ccc(Cl)cc1)N2c1cccc(Cl)c1` (centres undefined), the selectivity ratio in data set [1], in data set [3] and in data set [4] was less than 2 each time. Moreover, the IC50 in the data set with MDA-MB-231 worked out at 14.6 µM; in the data set on HCT-116 [2], 10.8 µM; in the data set with HEK-293T it was 20.3 µM; with MCF7, 10.1 µM; in the data set on HCT-116 [5], 10.8 µM.
Turning to `O=C1Nc2ccccc2[C@]12[C@@H](c1ccccc1)C(c1ccccc1)=NN2c1ccccc1`, the IC50 in the data set with MCF7 was greater than 100 µM.
As to `O=C1Nc2ccccc2C12N(c1ccccc1)N=C(c1ccccc1)N2c1cccc(Cl)c1` (centres undefined), the selectivity ratio in data set [1], in data set [3] and in data set [4] was less than 2 in each case. For the same compound, the IC50 with MDA-MB-231 amounted to 12.5 µM; in the data set with HCT-116 [2], 19.9 µM; in the data set on HEK-293T, 25.7 µM; in the data set with MCF7, 13.7 µM; in the data set on HCT-116 [5] it was 22.1 µM.
`O=C1Nc2ccccc2C12N(c1ccccc1)N=C(c1cccc(Cl)c1)N2c1ccc(Cl)cc1` (centres undefined): the selectivity ratio in data set [1], in data set [3] and in data set [4] was less than 2 in each case. The IC50 in the data set with MDA-MB-231 amounted to 11.6 µM; with HCT-116 [2], 17.4 µM; in the data set with HEK-293T, 20.5 µM; in the data set with MCF7, 13.1 µM; in the data set with HCT-116 [5], 16.1 µM.
Regarding `O=C1Nc2ccc(Br)cc2C12N(c1cccc(Cl)c1)N=C(c1ccccc1)N2c1cccc(Cl)c1` (centres undefined), the selectivity ratio in data set [1], in data set [3] and in data set [4] was less than 2 in each case. Besides, the IC50 came to 10.7 µM in the data set with MDA-MB-231; 12 µM in the data set on HCT-116 [2]; 16.9 µM in the data set on HEK-293T; 9.8 µM in the data set with MCF7; 13.1 µM in the data set with HCT-116 [5].
On to `O=C1Nc2ccccc2C12N(c1ccccc1)N=C(c1ccc(Cl)cc1)N2c1ccc(Cl)cc1` (centres undefined), for which the selectivity ratio in data set [1] was less than 2; in data set [3] it was less than 2; in data set [4], 2.1. Moreover, the concentration for half-maximal inhibition (IC50) with MDA-MB-231 was found to be 8.2 µM; in the data set on HCT-116 [2], 16.8 µM; in the data set on HEK-293T it was 22.7 µM; in the data set on MCF7, 10.9 µM; in the data set with HCT-116 [5] it was 18.5 µM.
As to `O=C1Nc2ccc(Br)cc2C12N(c1ccc(Cl)cc1)N=C(c1ccccc1)N2c1cccc(Cl)c1` (centres undefined), the selectivity ratio in data set [1], in data set [3] and in data set [4] was less than 2 throughout. Further, the 50% inhibitory concentration (IC50) in the data set on MDA-MB-231 was found to be 15 µM; in the data set on HCT-116 [2] it was 15 µM; with HEK-293T it was 16.2 µM; in the data set with MCF7 it was 11.4 µM; in the data set with HCT-116 [5], 17.2 µM.
Turning to `O=C1Nc2ccc(Br)cc2C12N(c1cccc(Cl)c1)N=C(c1cccc(Cl)c1)N2c1cccc(Cl)c1` (centres undefined), the selectivity ratio in data set [1], in data set [3] and in data set [4] was less than 2 each time. Besides, the half-maximal inhibitory concentration (IC50) in the data set on MDA-MB-231 was found to be 7 µM; in the data set on HCT-116 [2], 10.2 µM; in the data set on HEK-293T it was 9 µM; in the data set with MCF7, 6.9 µM; in the data set with HCT-116 [5], 9 µM.
With `O=C1Nc2ccc(Br)cc2C12N(c1ccccc1)N=C(c1cccc(Cl)c1)N2c1cccc(Cl)c1` (centres undefined), the selectivity ratio in data set [1], in data set [3] and in data set [4] was less than 2 each time. Also, the concentration for half-maximal inhibition (IC50) was determined as 10.2 µM with MDA-MB-231; 12.6 µM in the data set on HCT-116 [2]; 12.5 µM with HEK-293T; 8 µM in the data set on MCF7; 13 µM in the data set on HCT-116 [5].
`O=C1Nc2ccccc2C12N(c1ccccc1Cl)N=C(c1ccccc1)N2c1ccc(Cl)cc1` (centres undefined): the IC50 in the data set on MDA-MB-231 amounted to 24.8 µM; with MCF7, 28.4 µM.
Take `O=C1Nc2ccc(Br)cc2C12N(c1ccccc1Cl)N=C(c1ccccc1)N2c1cccc(Cl)c1` (centres undefined): the selectivity ratio in data set [1], in data set [3] and in data set [4] was less than 2 throughout. Also, the IC50 amounted to 11.7 µM in the data set on MDA-MB-231; 21.5 µM in the data set on HCT-116 [2]; 20.9 µM in the data set on HEK-293T; 10.2 µM in the data set on MCF7; 31.6 µM in the data set on HCT-116 [5].
Regarding `COc1ccc(C2=N[C@@H](c3ccc(Cl)cc3)[C@@H](c3ccc(Cl)cc3)N2C(=O)N2CCNC(=O)C2)c(OC(C)C)c1` [NUTLIN-3], in the data set on HCT-116 [5], the IC50 is 47.8 µM.
In the case of `O=C1Nc2ccc(Cl)cc2[C@]12[C@@H](c1ccccc1)C(c1ccccc1)=NN2c1ccccc1`, in the data set with MCF7, half-maximal inhibition (IC50) required 37.7 µM.
With `O=C1Nc2c(Cl)cccc2[C@]12[C@@H](c1ccccc1)C(c1ccccc1)=NN2c1ccccc1`, the IC50 was 16.9 µM in the data set with MDA-MB-231, greater than 100 µM in the data set on HEK-293T and 22.4 µM with MCF7. Moreover, the selectivity ratio in data set [4] is greater than 4.5.
`O=C1Nc2ccccc2C12N(c1ccccc1)N=C(c1ccccc1)N2c1ccc(F)c(Cl)c1` (centres undefined): the half-maximal inhibitory concentration (IC50) stood at 32.3 µM in the data set with MDA-MB-231 and 19.5 µM in the data set with MCF7.
On to `O=C1Nc2c(Br)cccc2C12N(c1ccccc1)N=C(c1ccccc1)N2c1ccccc1` (centres undefined), for which the half-inhibitory concentration (IC50) with MDA-MB-231 worked out at 23.7 µM; in the data set with MCF7, 21.8 µM.
With `O=C1Nc2ccccc2C12N(c1cccc(Cl)c1)N=C(c1ccccc1)N2c1ccc(Cl)cc1` (centres undefined), the selectivity ratio in data set [1], in data set [3] and in data set [4] was less than 2 each time. Further, the IC50 with MDA-MB-231 turned out to be 15.7 µM; in the data set on HCT-116 [2] it was 19.8 µM; in the data set on HEK-293T, 15.4 µM; in the data set with MCF7, 14.2 µM; in the data set on HCT-116 [5] it was 18.5 µM.

(Values after ChEMBL document CHEMBL4130474, “Spirotriazoline oxindoles: A novel chemical scaffold with in vitro anticancer properties” (Eur J Med Chem, 2017).)
